From ChEMBL document CHEMBL1127344, “Tridentate ligands containing the SNS donor atom set as a novel backbone for the development of technetium brain-imaging agents” (J Med Chem, 1994)

Experiments:
Rattus norvegicus [1] = species on record: Rattus norvegicus; assay: Tested for biodistribution of compound at 60 min in rat liver; type: ADME, organism-based; settings: in vivo, 1 h
Mus musculus [2] = species on record: Mus musculus; assay: Tested for biodistribution of compound at 1 min in mice heart; type: ADME, organism-based; settings: in vivo
Method in brief: (§1)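 Male Swiss albino mice, at least five per group, received 0.1 mL (2-3 μCi) of HPLC-purified 99mTc complex reconstituted in 50% methanol by tail vein. They were killed by cardiectomy under light ether anesthesia at set times (1-60 min pi). Organs were weighed and γ-counted against a 1% injected-dose standard to give % dose/organ. Blood and muscle were taken as 7% and 43% of body weight.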

Mus musculus [3] = species on record: Mus musculus; assay: Tested for biodistribution of compound at 5 min in mice kidney; type: ADME, organism-based; settings: in vivo
Method in brief: (§2)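 Male Swiss albino mice, at least five per group, received HPLC-purified 99mTc complex by tail vein. The complex was reconstituted in 50% methanol (0.1 mL, 2-3 μCi). Mice were killed by cardiectomy under light ether at 1-60 min pi. Organs were weighed and γ-counted against a 1% injected-dose standard to give % dose/organ. Blood and muscle were taken as 7% and 43% of body weight.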

Mus musculus [4] = species on record: Mus musculus; assay: Tested for biodistribution of compound at 5 min in mice brain; type: ADME, organism-based; settings: in vivo; method in brief: as §2
Mus musculus [5] = species on record: Mus musculus; assay: Tested for biodistribution of compound at 30 min in mice liver; type: ADME, organism-based; settings: in vivo, 0.5 h; method in brief: as §1
Rattus norvegicus [6] = species on record: Rattus norvegicus; assay: Tested for biodistribution of compound at 60 min in rat l intestine; type: ADME, organism-based; settings: in vivo, 1 h
Mus musculus [7] = species on record: Mus musculus; assay: Tested for biodistribution of compound at 30 min in mice urine; type: ADME, organism-based; settings: in vivo, 0.5 h; method in brief: as §1
Rattus norvegicus [8] = species on record: Rattus norvegicus; assay: Tested for biodistribution of compound at 60 min in rat s. intestine; type: ADME, organism-based; settings: in vivo, 1 h
Mus musculus [9] = species on record: Mus musculus; assay: Tested for biodistribution of compound at 30 min in mice stomach; type: ADME, organism-based; settings: in vivo, 0.5 h; method in brief: as §1
Mus musculus [10] = species on record: Mus musculus; assay: Tested for biodistribution of compound at 1 min in mice brain; type: ADME, organism-based; settings: in vivo; method in brief: as §1
Mus musculus [11] = species on record: Mus musculus; assay: Tested for biodistribution of compound at 30 min in mice heart; type: ADME, organism-based; settings: in vivo, 0.5 h; method in brief: as §1
Mus musculus [12] = species on record: Mus musculus; assay: Tested for biodistribution of compound at 10 min in mice urine; type: ADME, organism-based; settings: in vivo; method in brief: as §1
Rattus norvegicus [13] = species on record: Rattus norvegicus; assay: Tested for biodistribution of compound at 30 min in rat kidney; type: ADME, organism-based; settings: in vivo, 0.5 h
Method in brief: (§3)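 Wistar rats under ether anesthesia were dosed through the femoral vein with 0.1 mL of 99mTc complex (3-6 μCi) and dissected 5-60 min pi. Tissue radioactivity was γ-counted against a 1% injected-dose standard and expressed as % dose/organ. Blood and muscle were calculated from sample weight assuming 7% and 43% of body weight.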

Mus musculus [14] = species on record: Mus musculus; assay: Tested for biodistribution of compound at 30 min in mice lungs; type: ADME, organism-based, Lung; settings: in vivo, 0.5 h; method in brief: as §1
Mus musculus [15] = species on record: Mus musculus; assay: Tested for biodistribution of compound at 30 min in mice muscle; type: ADME, organism-based, Muscle tissue; settings: in vivo, 0.5 h; method in brief: as §1
Mus musculus [16] = species on record: Mus musculus; assay: Tested for biodistribution of compound at 60 min in mice blood; type: ADME, organism-based; settings: in vivo, 1 h; method in brief: as §2
Rattus norvegicus [17] = species on record: Rattus norvegicus; assay: Tested for biodistribution of compound at 60 min in rat muscle; type: ADME, organism-based, Muscle tissue; settings: in vivo, 1 h
Rattus norvegicus [18] = species on record: Rattus norvegicus; assay: Tested for biodistribution of compound at 5 min in rat blood; type: ADME, organism-based; settings: in vivo
Mus musculus [19] = species on record: Mus musculus; assay: Tested for biodistribution of compound at 60 min in mice liver; type: ADME, organism-based; settings: in vivo, 1 h; method in brief: as §2
Mus musculus [20] = species on record: Mus musculus; assay: Tested for biodistribution of compound at 5 min in mice muscle; type: ADME, organism-based, Muscle tissue; settings: in vivo; method in brief: as §2
Rattus norvegicus [21] = species on record: Rattus norvegicus; assay: Tested for biodistribution of compound at 60 min in rat brain; type: ADME, organism-based; settings: in vivo, 1 h
Rattus norvegicus [22] = species on record: Rattus norvegicus; assay: Tested for biodistribution of compound at 30 min in rat liver; type: ADME, organism-based; settings: in vivo, 0.5 h
Mus musculus [23] = species on record: Mus musculus; assay: Tested for biodistribution of compound at 10 min in mice blood; type: ADME, organism-based; settings: in vivo; method in brief: as §1
Mus musculus [24] = species on record: Mus musculus; assay: Tested for biodistribution of compound at 60 min in mice intestine; type: ADME, organism-based; settings: in vivo, 1 h; method in brief: as §2
Rattus norvegicus [25] = species on record: Rattus norvegicus; assay: Tested for biodistribution of compound at 5 min in rat stomach; type: ADME, organism-based; settings: in vivo
Mus musculus [26] = species on record: Mus musculus; assay: Tested for biodistribution of compound at 10 min in mice liver; type: ADME, organism-based; settings: in vivo; method in brief: as §1
Mus musculus [27] = species on record: Mus musculus; assay: Tested for biodistribution of compound at 10 min in mice lungs; type: ADME, organism-based, Lung; settings: in vivo; method in brief: as §1
Rattus norvegicus [28] = species on record: Rattus norvegicus; assay: Tested for biodistribution of compound at 60 min in rat heart; type: ADME, organism-based; settings: in vivo, 1 h
Rattus norvegicus [29] = species on record: Rattus norvegicus; assay: Tested for biodistribution of compound at 30 min in rat stomach; type: ADME, organism-based; settings: in vivo, 0.5 h
Rattus norvegicus [30] = species on record: Rattus norvegicus; assay: Tested for biodistribution of compound at 5 min in rat lungs; type: ADME, organism-based, Lung; settings: in vivo
Rattus norvegicus [31] = species on record: Rattus norvegicus; assay: Tested for biodistribution of compound at 30 min in rat heart; type: ADME, organism-based; settings: in vivo, 0.5 h; method in brief: as §3
Mus musculus [32] = species on record: Mus musculus; assay: Tested for biodistribution of compound at 5 min in mice spleen; type: ADME, organism-based; settings: in vivo; method in brief: as §2
Mus musculus [33] = species on record: Mus musculus; assay: Tested for biodistribution of compound at 1 min in mice muscle; type: ADME, organism-based, Muscle tissue; settings: in vivo; method in brief: as §1
Rattus norvegicus [34] = species on record: Rattus norvegicus; assay: Tested for biodistribution of compound at 5 min in rat brain; type: ADME, organism-based; settings: in vivo
Mus musculus [35] = species on record: Mus musculus; assay: Tested for biodistribution of compound at 5 min in mice liver; type: ADME, organism-based; settings: in vivo; method in brief: as §2
Mus musculus [36] = species on record: Mus musculus; assay: Tested for biodistribution of compound at 30 min in mice kidney; type: ADME, organism-based; settings: in vivo, 0.5 h; method in brief: as §1
Mus musculus [37] = species on record: Mus musculus; assay: Tested for biodistribution of compound at 10 min in mice heart; type: ADME, organism-based; settings: in vivo; method in brief: as §1
Rattus norvegicus [38] = species on record: Rattus norvegicus; assay: Tested for biodistribution of compound at 60 min in rat stomach; type: ADME, organism-based; settings: in vivo, 1 h
Rattus norvegicus [39] = species on record: Rattus norvegicus; assay: Tested for biodistribution of compound at 5 min in rat kidney; type: ADME, organism-based; settings: in vivo
Mus musculus [40] = species on record: Mus musculus; assay: Tested for biodistribution of compound at 5 min in mice lungs; type: ADME, organism-based, Lung; settings: in vivo; method in brief: as §2
Rattus norvegicus [41] = species on record: Rattus norvegicus; assay: Tested for biodistribution of compound at 5 min in rat liver; type: ADME, organism-based; settings: in vivo
Rattus norvegicus [42] = species on record: Rattus norvegicus; assay: Tested for biodistribution of compound at 30 min in rat l intestine; type: ADME, organism-based; settings: in vivo, 0.5 h; method in brief: as §3
Mus musculus [43] = species on record: Mus musculus; assay: Tested for biodistribution of compound at 60 min in mice lungs; type: ADME, organism-based, Lung; settings: in vivo, 1 h; method in brief: as §2
Rattus norvegicus [44] = species on record: Rattus norvegicus; assay: Tested for biodistribution of compound at 60 min in rat spleen; type: ADME, organism-based; settings: in vivo, 1 h
Rattus norvegicus [45] = species on record: Rattus norvegicus; assay: Tested for biodistribution of compound at 30 min in rat blood; type: ADME, organism-based; settings: in vivo, 0.5 h; method in brief: as §3
Mus musculus [46] = species on record: Mus musculus; assay: Tested for biodistribution of compound at 30 min in mice brain; type: ADME, organism-based; settings: in vivo, 0.5 h; method in brief: as §1
Mus musculus [47] = species on record: Mus musculus; assay: Tested for biodistribution of compound at 10 min in mice kidney; type: ADME, organism-based; settings: in vivo; method in brief: as §1
Rattus norvegicus [48] = species on record: Rattus norvegicus; assay: Tested for biodistribution of compound at 10 min in rat lungs; type: ADME, organism-based, Lung; settings: in vivo; method in brief: as §3

- Dose/organ (Rattus norvegicus [1]): 35.74%
- Dose/organ (Mus musculus [2]): 3.6%
- Dose/organ (Mus musculus [3]): 3.14%
- Dose/organ (Mus musculus [4]): 3.01%
- Dose/organ (Mus musculus [5]): 25.58%
- Dose/organ (Rattus norvegicus [6]): 1.05%
- Dose/organ (Mus musculus [7]): 5.06%
- Dose/organ (Rattus norvegicus [8]): 8.15%
- Dose/organ (Mus musculus [9]): 1.24%
- Dose/organ (Mus musculus [10]): 3.56%
- Dose/organ (Mus musculus [11]): 0.19%
- Dose/organ (Mus musculus [12]): 1.1%
- Dose/organ (Rattus norvegicus [13]): 6.33%
- Dose/organ (Mus musculus [14]): 3.09%
- Dose/organ (Mus musculus [15]): 8.18%
- Dose/organ (Mus musculus [16]): 1.21%
- Dose/organ (Rattus norvegicus [17]): 10.6%
- Dose/organ (Rattus norvegicus [18]): 18.89%
- Dose/organ (Mus musculus [19]): 35.12%
- Dose/organ (Mus musculus [20]): 24.17%
- Dose/organ (Rattus norvegicus [21]): 0.46%
- Dose/organ (Rattus norvegicus [22]): 29.63%
- Dose/organ (Mus musculus [23]): 1.53%
- Dose/organ (Mus musculus [24]): 33.7%
- Dose/organ (Rattus norvegicus [25]): 2.18%
- Dose/organ (Mus musculus [26]): 14.14%
- Dose/organ (Mus musculus [27]): 9.78%
- Dose/organ (Rattus norvegicus [28]): 0.15%
- Dose/organ (Rattus norvegicus [29]): 2.19%
- Dose/organ (Rattus norvegicus [30]): 9.38%
- Dose/organ (Rattus norvegicus [31]): 0.17%
- Dose/organ (Mus musculus [32]): 0.28%
- Dose/organ (Mus musculus [33]): 17.26%
- Dose/organ (Rattus norvegicus [34]): 1.45%
- Dose/organ (Mus musculus [35]): 10.73%
- Dose/organ (Mus musculus [36]): 2.19%
- Dose/organ (Mus musculus [37]): 0.46%
- Dose/organ (Rattus norvegicus [38]): 2.05%
- Dose/organ (Rattus norvegicus [39]): 3.22%
- Dose/organ (Mus musculus [40]): 15.37%
- Dose/organ (Rattus norvegicus [41]): 19.32%
- Dose/organ (Rattus norvegicus [42]): 1.27%
- Dose/organ (Mus musculus [43]): 1.79%
- Dose/organ (Rattus norvegicus [44]): 0.46%
- Dose/organ (Rattus norvegicus [45]): 7.47%
- Dose/organ (Mus musculus [46]): 1.71%
- Dose/organ (Mus musculus [47]): 3.18%
- Dose/organ (Rattus norvegicus [48]): 7.78%
Substance: [4-methoxythio)phenolato][N,N-bis(2-mercaptoethyl)-N',N'-diethylethylenediamine] oxotechnetium
